{"data": "Measurements gathered from unrelated publications", "CA12": "Carbonic anhydrase 12 (CA12, Homo sapiens, UniProt O43570)", "GLP1R": "Glucagon-like peptide 1 receptor (GLP1R, Homo sapiens, UniProt P43220)", "DRD3": "D(3) dopamine receptor (DRD3, Homo sapiens, UniProt P35462)", "GHSR": "Growth hormone secretagogue receptor type 1 (GHSR, Homo sapiens, UniProt Q92847)", "ACE": "Angiotensin-converting enzyme (ACE, Homo sapiens, UniProt P12821)", "note": "Protocols differ between the studies behind these lines."}
{"SMILES": "Cc1ccc(C(=O)Nc2ccc3c(c2)C=CCP(=O)(O)O3)cc1", "target": "CA12", "assay": "enzyme activity, inhibitor, stopped-flow", "quantity": "Ki", "value": "0.0078 µM"}
{"SMILES": "CC[C@H](C)[C@H](NC(=O)[C@H](Cc1ccccc1)NC(=O)[C@H](CCC(N)=O)NC(=O)[C@H](CCCNC(=N)N)NC(=O)[C@@H](NC(=O)[C@H](C)NC(=O)[C@H](CCCCN)NC(=O)[C@H](CCCNC(=N)N)NC(=O)[C@H](CCC(=O)O)NC(=O)[C@H](CC(C)C)NC(=O)[C@H](CC(C)C)NC(=O)[C@H](CCC(=O)O)NC(=O)[C@H](CO)NC(=O)[C@H](Cc1c[nH]c2ccccc12)NC(=O)[C@H](CC(C)C)NC(=O)[C@H](CO)NC(=O)[C@@H](NC(=O)[C@H](Cc1ccccc1)NC(=O)[C@H](CCC(=O)O)NC(=O)[C@H](CC(C)C)NC(=O)[C@H](CCC(=O)O)NC(=O)CNC(=O)[C@@H]1CCCN1)[C@@H](C)O)C(C)C)C(=O)N[C@@H](CCC(=O)O)C(=O)N[C@@H](CC(=O)O)C(=O)N[C@@H](CC(C)C)C(=O)N[C@@H](CCCCN)C(=O)N[C@@H](CCCCN)C(=O)O", "target": "GLP1R", "assay": "calcium signal, antagonist, fluorescence", "quantity": "IC50", "value": "0.874 µM"}
{"SMILES": "Cc1[nH]c(C)c(S(=O)(=O)Nc2ccc(S(=O)(=O)F)c(F)c2)c1C(=O)N1CCC(F)(F)C1", "target": "DRD3", "assay": "β-arrestin recruitment, antagonist", "quantity": "IC50", "value": "6.5 µM"}
{"SMILES": "O=C(Nc1cccc(C(F)(F)F)c1)Nc1ccc2c(c1)C=CCP(=O)(O)O2", "target": "CA12", "assay": "enzyme activity, inhibitor, stopped-flow", "quantity": "Ki", "value": "> 10 µM"}
{"SMILES": "CC[C@H](C)[C@H](NC(=O)[C@H](C)NC(=O)[C@H](C)NC(=O)[C@H](CCC(=O)O)NC(=O)[C@H](CCCNC(=N)N)NC(=O)[C@H](C)NC(=O)[C@H](CC(C)C)NC(=O)[C@H](CC(C)C)NC(=O)[C@H](CCCNC(=N)N)NC(=O)[C@H](CCCNC(=N)N)NC(=O)[C@H](CC(C)C)NC(=O)[C@H](Cc1c[nH]cn1)NC(=O)[C@H](CCC(=O)O)NC(=O)[C@@H]1CCCN1C(=O)[C@H](CO)NC(=O)[C@H](CC(C)C)NC(=O)[C@H](Cc1ccccc1)NC(=O)[C@H](Cc1ccc(O)cc1)NC(=O)[C@H](CO)NC(=O)CN)C(=O)N1CCC[C@H]1C(=O)N1CCC[C@H]1C(=O)N1CCC[C@H]1C(=O)N1CCC[C@H]1C(=O)N[C@H](C(=O)N[C@@H](CC(C)C)C(=O)N1CCC[C@H]1C(=O)N[C@@H](CC(C)C)C(=O)O)C(C)C", "target": "GHSR", "assay": "calcium signal, antagonist, fluorescence", "quantity": "IC50", "value": "1.1 µM"}
{"SMILES": "Cc1[nH]c(C)c(S(=O)(=O)Nc2ccc(S(F)(F)(F)(F)F)cc2)c1C(=O)N(C)C", "target": "DRD3", "assay": "β-arrestin recruitment, antagonist", "quantity": "IC50", "value": "1.7 µM"}
{"SMILES": "O=C(Nc1cccc(Cl)c1)Nc1ccc2c(c1)C=CCP(=O)(O)O2", "target": "CA12", "assay": "enzyme activity, inhibitor, stopped-flow", "quantity": "Ki", "value": "> 10 µM"}
{"SMILES": "N#C[Se]Cc1cc(=O)oc2cc(O)ccc12", "target": "CA12", "assay": "enzyme activity, inhibitor, stopped-flow", "quantity": "Ki", "value": "0.0933 µM"}
{"SMILES": "CCC(CNc1nc(-c2cn3ccnc3cc2C)nc2ccccc12)c1ccccc1 (centres unmarked)", "target": "Sodium-dependent dopamine transporter (SLC6A3, Homo sapiens, UniProt Q01959)", "assay": "transporter uptake, inhibitor, radiometric", "quantity": "IC50", "value": "9.86 µM"}
{"SMILES": "CC[C@H](C)[C@H](NC(=O)[C@H](Cc1ccccc1)NC(=O)[C@H](CC(=O)O)NC(=O)[C@H](CCCNC(=N)N)NC(=O)[C@@H](NC(=O)[C@H](C)NC(=O)[C@H](CCCCN)NC(=O)[C@H](CCCNC(=N)N)NC(=O)[C@H](CCC(=O)O)NC(=O)[C@H](CC(C)C)NC(=O)[C@H](CC(C)C)NC(=O)[C@H](CCC(=O)O)NC(=O)[C@H](CC(=O)O)NC(=O)[C@H](Cc1c[nH]c2ccccc12)NC(=O)[C@H](CC(C)C)NC(=O)[C@H](CO)NC(=O)[C@@H](NC(=O)[C@H](Cc1ccccc1)NC(=O)[C@H](CCC(=O)O)NC(=O)[C@H](CC(C)C)NC(=O)[C@H](CCC(=O)O)NC(=O)CNC(=O)[C@@H]1CCCN1)[C@@H](C)O)C(C)C)C(=O)N[C@@H](C)C(=O)N[C@@H](Cc1c[nH]cn1)C(=O)N[C@@H](CC(C)C)C(=O)N[C@@H](CCCCN)C(=O)N[C@@H](CCC(N)=O)C(=O)O", "target": "GLP1R", "assay": "calcium signal, antagonist, fluorescence", "quantity": "IC50", "value": "1.61 µM"}
{"SMILES": "O=C(Nc1ccccc1)Nc1ccc2c(c1)C=CCP(=O)(O)O2", "target": "CA12", "assay": "enzyme activity, inhibitor, stopped-flow", "quantity": "Ki", "value": "> 10 µM"}
{"SMILES": "CCCCC1CNC2CCc3ccc(OC)cc3C12 (racemic)", "target": "DRD3", "assay": "ligand displacement, radioligand", "quantity": "Ki", "value": "5.03 µM"}
{"SMILES": "CC(C)C[C@H](NC(=O)[C@@H](N)C(C)C)C(=O)N[C@@H](CO)C(=O)N1CCC[C@H]1C(=O)N[C@@H](CCC(N)=O)C(=O)O", "target": "ACE", "assay": "enzyme activity, inhibitor, absorbance", "quantity": "IC50", "value": "105 µM"}
{"SMILES": "O=C(Nc1ccc2c(c1)C=CCP(=O)(O)O2)c1cccs1", "target": "CA12", "assay": "enzyme activity, inhibitor, stopped-flow", "quantity": "Ki", "value": "0.0746 µM"}
{"SMILES": "CC[C@H](C)[C@H](NC(=O)[C@H](C)NC(=O)[C@H](C)NC(=O)[C@H](CCC(=O)O)NC(=O)[C@H](CCCNC(=N)N)NC(=O)[C@H](C)NC(=O)[C@H](CC(C)C)NC(=O)[C@H](CC(C)C)NC(=O)[C@H](CCCNC(=N)N)NC(=O)[C@H](CCCNC(=N)N)NC(=O)[C@H](CCC(=O)O)NC(=O)[C@H](Cc1c[nH]cn1)NC(=O)[C@H](CCC(=O)O)NC(=O)[C@@H]1CCCN1C(=O)[C@H](CO)NC(=O)[C@H](CC(C)C)NC(=O)[C@H](Cc1ccccc1)NC(=O)[C@H](Cc1c[nH]c2ccccc12)NC(=O)[C@H](CO)NC(=O)CN)C(=O)N1CCC[C@H]1C(=O)N1CCC[C@H]1C(=O)N1CCC[C@H]1C(=O)N1CCC[C@H]1C(=O)N[C@H](C(=O)N1CCC[C@H]1C(=O)N1CCC[C@H]1C(=O)N[C@@H](CC(C)C)C(=O)O)C(C)C", "target": "GHSR", "assay": "calcium signal, agonist, fluorescence", "quantity": "EC50", "value": "0.27 µM"}
{"SMILES": "CC(C)C[C@H](NC(=O)[C@@H](NC(=O)[C@@H](NC(=O)[C@@H]1CCCN1C(=O)[C@@H](N)CCC(=O)O)C(C)C)[C@@H](C)O)C(=O)N[C@H](C(=O)O)[C@@H](C)O", "target": "ACE", "assay": "enzyme activity, inhibitor", "quantity": "IC50", "value": "~872 µM"}
{"SMILES": "Cc1[nH]c(C)c(S(=O)(=O)Nc2ccc(S(=O)(=O)F)c(Cl)c2)c1C(=O)N1CCC(F)(F)C1", "target": "DRD3", "assay": "β-arrestin recruitment, antagonist", "quantity": "IC50", "value": "0.93 µM"}
{"SMILES": "CC(C)[C@H](NC(=O)[C@@H](N)CCC(=O)O)C(=O)N[C@@H](CC(N)=O)C(=O)N[C@@H](Cc1ccc(O)cc1)C(=O)N[C@@H](CC(=O)O)C(=O)O", "target": "ACE", "assay": "enzyme activity, inhibitor", "quantity": "IC50", "value": "~1550 µM"}
{"SMILES": "CC[C@H](C)[C@H](NC(=O)[C@H](C)NC(=O)[C@H](CCCNC(=N)N)NC(=O)[C@H](CCC(=O)O)NC(=O)[C@H](CCCNC(=N)N)NC(=O)[C@H](CCC(=O)O)NC(=O)[C@H](CC(C)C)NC(=O)[C@H](CC(C)C)NC(=O)[C@H](CCCNC(=N)N)NC(=O)[C@H](CCCNC(=N)N)NC(=O)[C@H](CCC(N)=O)NC(=O)[C@H](Cc1c[nH]cn1)NC(=O)[C@H](CCC(=O)O)NC(=O)[C@@H]1CCCN1C(=O)[C@H](CO)NC(=O)[C@H](CC(C)C)NC(=O)[C@H](Cc1ccccc1)NC(=O)[C@H](Cc1c[nH]c2ccccc12)NC(=O)[C@H](CO)NC(=O)CN)C(=O)N1CCC[C@H]1C(=O)N1CCC[C@H]1C(=O)N1CCC[C@H]1C(=O)N1CCC[C@H]1C(=O)N[C@H](C(=O)N[C@H](C(=O)N1CCC[C@H]1C(=O)N[C@@H](CC(C)C)C(=O)O)C(C)C)C(C)C", "target": "GHSR", "assay": "calcium signal, agonist, fluorescence", "quantity": "EC50", "value": "0.16 µM"}
{"SMILES": "O=C(Nc1cccc(F)c1)Nc1ccc2c(c1)C=CCP(=O)(O)O2", "target": "CA12", "assay": "enzyme activity, inhibitor, stopped-flow", "quantity": "Ki", "value": "> 10 µM"}
